This assay concerns the target Transcriptional enhancer factor TEF-1 (Homo sapiens, UniProt P28347). Kind of assay: Inhibition of NL-tagged YAP (unknown origin) interaction with myc-tagged human TEAD1 preincubated for 1 hr followed by NL-tagged YAP addition by NanoGlo assay. Summed up:
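Myc-TEAD1 from transfected HeLa lysate was captured with anti-myc antibody on protein-G-coated 96-well plates. Wells were pretreated with compound in PBS for 1 h at 4 °C, then co-incubated with lysate from HeLa cells expressing YAP–nanoluciferase. After four PBS washes, bound YAP–NL was read with NanoGlo.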

pIC50: −log10 of the molar value.

Sequence of Transcriptional enhancer factor TEF-1 (P28347 whole entry): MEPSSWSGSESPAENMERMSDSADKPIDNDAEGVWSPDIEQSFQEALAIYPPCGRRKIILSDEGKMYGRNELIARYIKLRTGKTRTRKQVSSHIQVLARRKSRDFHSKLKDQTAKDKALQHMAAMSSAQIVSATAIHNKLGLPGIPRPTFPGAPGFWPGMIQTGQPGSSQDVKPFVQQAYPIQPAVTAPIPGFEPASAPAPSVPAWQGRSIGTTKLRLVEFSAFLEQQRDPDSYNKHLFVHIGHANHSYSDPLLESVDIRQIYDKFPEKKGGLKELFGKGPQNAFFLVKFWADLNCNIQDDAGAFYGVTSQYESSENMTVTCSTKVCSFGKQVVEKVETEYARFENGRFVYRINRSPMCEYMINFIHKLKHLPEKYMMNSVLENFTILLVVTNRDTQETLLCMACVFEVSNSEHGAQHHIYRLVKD

As for `Cc1ccc2c(c1)c1c3n2CCN(C[C@H](O)CN2CCN(C(=O)c4ccco4)CC2)[C@@H]3CCC1`, the pIC50 is 4.32.

By pIC50 is commonly meant the IC50 on a negative log10 scale, so that one unit is a factor of ten.

The values above are taken from BindingDB's records for doi:10.1021/acs.jmedchem.8b01402 (University of Bristol, 2019).
